Published values gathered from unrelated publications.
pIC50: −log10 of the molar value.
Cell line: HCT-116
Observed: cell growth or viability

CC[C@@]1(OC(=O)[C@@H](N)CCSC)C(=O)OCc2c1cc1n(c2=O)Cc2cc3cc4c(cc3nc2-1)OCO4  pIC50 (MTT): 7.25
N.N.[Cl][Pt][Cl]  pIC50 (MTS; 72 h): 4.38
N.N.[Cl][Pt][Cl]  pIC50 (SRB): 5.28
COc1ccc2[nH]cc(CCNc3nccc(Nc4cccc5c4ccn5C)n3)c2c1  pIC50 (fluorescence; 72 h): 8.04
CC1=C(O)C(=O)C=C2C1=CC=C1[C@@]2(C)CC[C@@]2(C)[C@@H]3C[C@](C)(C(=O)O)CC[C@]3(C)CC[C@]12C  pIC50 (MTT; 48 h): 6.37
O=c1ccc2cc3ccoc3cc2o1  pIC50 (WST-1; 48 h): 4.58
COc1cc2c3c(n(CCCN4CCOCC4)c(=O)c2cc1OC)-c1cc2c(cc1C3=O)OCO2  IC50 (72 h): 0.618 µg/mL
CC1=C(O)C(=O)C=C2C1=CC=C1[C@@]2(C)CC[C@@]2(C)[C@@H]3C[C@](C)(C(=O)OCCCn4cc(C=O)c5ccccc54)CC[C@]3(C)CC[C@]12C  pIC50 (MTT; 48 h): 6.24
O=c1ccc2ccc3occc3c2o1  pIC50 (WST-1; 48 h): 5.06
CC[C@@]1(OC(=O)[C@@H](N)C(C)C)C(=O)OCc2c1cc1n(c2=O)Cc2cc3cc4c(cc3nc2-1)OCO4  pIC50 (MTT): 7.34
CSC(=NNC(=O)c1ccc(Cl)c(Cl)c1)SC  pIC50 (MTT; 5 days): 4.55
CC[C@@]1(O)C(=O)OCc2c1cc1n(c2=O)Cc2cc3cc4c(cc3nc2-1)OCO4  pIC50 (MTT; 72 h): 7.85
CSC(=NNC(=O)c1ccc(O)cc1)SC  pIC50 (MTT; 5 days): < 4.00
CC[C@@]1(OC(=O)Cc2c(C)n(C(=O)c3ccc(Cl)cc3)c3ccc(OC)cc23)C(=O)OCc2c1cc1n(c2=O)Cc2cc3cc4c(cc3nc2-1)OCO4  pIC50 (MTT): 7.34
N.N.[Cl][Pt][Cl]  pIC50 (48 h): 4.79
CC[C@@]1(OC(=O)[C@@H](N)CCCCN)C(=O)OCc2c1cc1n(c2=O)Cc2cc3cc4c(cc3nc2-1)OCO4  pIC50 (MTT): 7.55
CN[C@@H]1C[C@H]2O[C@@](C)([C@@H]1OC)n1c3ccccc3c3c4c(c5c6ccccc6n2c5c31)C(=O)NC4  pIC50 (MTT): 7.82
CCC1(OC(=O)C(C)c2ccc3cc(OC)ccc3c2)C(=O)OCc2c1cc1n(c2=O)Cc2cc3cc4c(cc3nc2-1)OCO4 (stereo not shown)  pIC50 (MTT): 5.63
COc1ccc2c(c1)[nH]c1c(C)nccc12  pIC50 (MTT; 72 h): 4.60
